Results from PubChem BioAssay.
Inconclusive results are not listed.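 The calls were made as follows, unless noted: active = inhibition over a set limit, the all-compound mean plus 3 SD, in both replicate runs; inconclusive = over that limit in just one replicate run; inactive = at or under that limit in both runs.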

Experiments:
[1] = S. cerevisiae growth inhibition in permissive medium (OD615), pilot counter-assay for S. cerevisiae lifespan shortening project, permissive growth control (AID 705;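 active = growth inhibition above 25% in both replicates, a cutoff set 3 SD above the mean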); details: OD615, 24 h, at 10 µM, active compounds read high
In short: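 System: engineered DeaD yeast; Medium: permissive raffinose/galactose medium; Compound dosing: 10 µM single dose, 0.25% DMSO; Incubation: 4 h cell pre-growth, 24 h exposure at 30 °C; Technique: OD at 615 nm; Evaluation: growth inhibition from lowered OD615 after 24 h.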

[2] = S. cerevisiae growth inhibition in restrictive medium, OD615, pilot screen, restrictive growth control, yeast lifespan reduction project (AID 706;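 active = growth inhibition above a set limit, 3 SD over mean compound inhibition, in both replicates, cut at about 43% in these data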;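 also: modified DeaD lifespan yeast strain shifted to restrictive glucose medium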); details: OD615, 48 h, at 10 µM, active compounds read high
In short: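 Material: modified S. cerevisiae; buffer or medium: CSMM-D glucose medium; doses: one concentration, 10 µM final, 0.25% DMSO; incubation: 48 h compound exposure at 30 °C; detection: optical density at 615 nm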

[3] = doxorubicin toxicity protection in MRP-1 cells – H69AR cells, CellTiter-Glo, duplicate, MRP-1 activator project, pilot screen (AID 807;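 active = viability increase at or above a cutoff of the median across tested compounds plus 3 SD, cut at about 8.5% in these data, passing the limit was not always enough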;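 also: compound pretreatment 18-22 h then 72 h combined with doxorubicin; 0% = doxorubicin alone and 100% = vehicle without doxorubicin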); details: H69AR viability with doxorubicin, CellTiter-Glo luminescence; at 10 µM; active compounds read high
[4] = viability of HCT116 without oncogenic beta-catenin – human colon tumor cells, pilot screen (AID 823;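 active = cell viability at or below a set limit in both duplicate runs, the limit being the all-compound median minus 4 SD, cut at about 23% in these data, passing the limit was not always enough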;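 also: 0% = wells killed by 20 µM Hyamine and 100% = untreated DMSO cell wells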); details: HCT116 beta-catenin knockout viability, CellTiter-Glo, 60 h; at 10 µM; active compounds read low
[5] = viability of PTEN-null HCT116 cells – cell-based, HCT116 clonal line, CellTiter-Glo, pilot screen (AID 824;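 active = viability at or below 27.92% in each of two runs, the all-compound median minus 4 SD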;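 also: 0% = 20 µM Hyamine control and 100% = vehicle cell control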); details: HCT116 PTEN-deleted viability, 60 h, at 10 µM, active compounds read low
[6] = RAM pathway blockade in budding yeast – dse1pr::URA3 reporter, 5-FOA selection, pilot screen (AID 869);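 also: 0% = DMSO wells with no growth and 100% = 10 µM 1-NA-PP1 with full growth; RAM network block rescues cells from 5-FOA so hits raise OD615 growth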; details: S. cerevisiae dse1pr::URA3 5-FOA growth, OD615, 2 d; at 10 µM; active compounds read high; strain carries analog-sensitive mutant Cbk1 kinase
[7] = RAM signaling pathway blockade in yeast – S. cerevisiae, Pdr1DBD-CYC8 efflux-inhibited sensitized strain, primary screen (AID 1298;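 active = RAM network inhibition above 8.4% in each of two replicates, 3 SD over the compound average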;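 also: 0% = DMSO untreated cells without growth and 100% = 10 µM 1-NA-PP1 full growth; higher means more yeast growth rescued from 5-FOA killing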); details: S. cerevisiae cbk1-as DSE1-URA3 strain, 5-FOA growth OD615, 2 d; at 50 µM; active compounds read high

O=C(COc1ccccc1)N1CCN(S(=O)(=O)c2cccs2)CC1
inactive: growth inhibition [1] -4.47% | growth inhibition [2] -11% | viability increase [3] -0.82% | viability [4] 94% | viability [5] 85.3% | inhibition [6] 0.6% | RAM network inhibition [7] 7.83%

Fc1ccc(OCc2nc(-c3ccc(Br)o3)no2)c(F)c1
inactive: growth inhibition [1] -8.99% | growth inhibition [2] -12.8% | viability increase [3] 2.67% | viability [4] 99.5% | viability [5] 97.7% | inhibition [6] 0.82% | RAM network inhibition [7] 3.12%

CCOC(=O)c1ccccc1N1C(=O)CSC1=S
inactive: growth inhibition [1] -22.3% | growth inhibition [2] -19.6% | viability increase [3] -4.62% | viability [4] 96% | viability [5] 91.1% | inhibition [6] 1.11% | RAM network inhibition [7] 0.73%

CCOc1ccc(C2N(c3ccc(Cl)cc3)C(=O)C3CCCN32)cc1OC (configuration not stated)
inactive: growth inhibition [1] -2.75% | growth inhibition [2] -6.81% | viability increase [3] -1.98% | viability [4] 98.7% | viability [5] 95.8% | inhibition [6] -0.115% | RAM network inhibition [7] 5.42%

Cc1ccc(-n2ncc3c(NCCCn4ccnc4)ncnc32)c(C)c1
inactive: growth inhibition [1] -3.41% | growth inhibition [2] -7.83% | viability increase [3] -0.58% | viability [4] 88.8% | viability [5] 90.6% | inhibition [6] 1.5% | RAM network inhibition [7] 2.5%

COc1c(C)cc(Br)cc1C(=O)Nc1cccc(-c2nc3ncccc3o2)c1
inactive: growth inhibition [1] -0.485% | growth inhibition [2] 15% | viability increase [3] -4.84% | viability [4] 55.6% | viability [5] 46.5% | inhibition [6] 2.24% | RAM network inhibition [7] 7.82%

COc1ccc(S(=O)(=O)NCc2ccccc2Cl)cc1OC
inactive: growth inhibition [1] -5.85% | growth inhibition [2] 2.66% | viability increase [3] -1.42% | viability [4] 102% | viability [5] 96.1% | inhibition [6] 1.98% | RAM network inhibition [7] 2.86%

Cc1onc(-c2ccccc2)c1C(=O)Nc1ccccc1C#N
inactive: growth inhibition [1] -5.39% | growth inhibition [2] -4.02% | viability increase [3] -2.87% | viability [4] 97.3% | viability [5] 91.8% | inhibition [6] 1.89% | RAM network inhibition [7] 2.87%

Cc1ccc(-c2nc3cnccn3c2Nc2ccccc2)o1
inactive: growth inhibition [1] 0.205% | growth inhibition [2] 14.9% | viability increase [3] -0.77% | viability [4] 91.2% | viability [5] 84.3% | inhibition [6] 0.995% | RAM network inhibition [7] 1.9%

COc1cc(NC(=O)c2c(-c3ccccc3Cl)noc2C)c2ncccc2c1
inactive: growth inhibition [1] -15.8% | growth inhibition [2] -18.1% | viability increase [3] -0.47% | viability [4] 60.2% | viability [5] 64.3% | inhibition [6] 2.6% | RAM network inhibition [7] 7.52%

COCCCN(C(=O)Cn1ncc2c(=O)oc3ccc(C)cc3c21)C(C)c1ccncc1 (configuration not stated)
inactive: growth inhibition [1] -16% | growth inhibition [2] -27.4% | viability increase [3] -1.85% | viability [4] 103% | viability [5] 98.3% | inhibition [6] 1.15% | RAM network inhibition [7] 0.85%

CN(C)S(=O)(=O)Nc1ccc2c(c1)Cc1ccccc1-2
inactive: growth inhibition [1] -17.4% | growth inhibition [2] -9.69% | viability increase [3] -2.09% | viability [4] 92.3% | viability [5] 88.5% | inhibition [6] 1% | RAM network inhibition [7] 4.68%

COc1ccc(C2CC(c3ccc(Cl)cc3Cl)Nc3nc(N)nn32)cc1OC (configuration not stated)
inactive: growth inhibition [1] 0.16% | growth inhibition [2] 22.6% | viability increase [3] 6.01% | viability [4] 88.2% | viability [5] 85.7% | inhibition [6] 0.4% | RAM network inhibition [7] 1.22%

Cc1cc(C)nc(-n2nc(C)cc2NC(=O)CN2CCC(C)CC2)n1
inactive: growth inhibition [1] -0.83% | growth inhibition [2] 21.6% | viability increase [3] -5.27% | viability [4] 75.3% | viability [5] 85.5% | inhibition [6] 1.01% | RAM network inhibition [7] 2.91%

COc1ccc(CCNS(=O)(=O)c2ccc3c(c2)oc(=O)n3C)cc1OC
inactive: growth inhibition [1] -5.33% | growth inhibition [2] -1.19% | viability increase [3] -0.83% | viability [4] 105% | viability [5] 94.2% | inhibition [6] 2.37% | RAM network inhibition [7] 0.8%

COc1ccc(OCC(=O)Nc2ccccc2OC)cc1
inactive: growth inhibition [1] 11.4% | growth inhibition [2] 7.31% | viability increase [3] -4.87% | viability [4] 105% | viability [5] 101% | inhibition [6] 0.82% | RAM network inhibition [7] -2.32%

COc1ccc(C(=O)NCC(c2cccnc2)N2CCN(c3ccccc3)CC2)cc1OC (configuration not stated)
inactive: growth inhibition [1] -5.73% | growth inhibition [2] 0.095% | viability increase [3] -2.1% | viability [4] 97.6% | viability [5] 93.1% | inhibition [6] 1.5% | RAM network inhibition [7] 2.74%

CN(C)S(=O)(=O)c1ccc(NC(=O)C2COc3ccccc3O2)cc1 (configuration not stated)
inactive: growth inhibition [1] -9.66% | growth inhibition [2] -10.9% | viability increase [3] 0.49% | viability [4] 90.2% | viability [5] 83.8% | inhibition [6] 1.27% | RAM network inhibition [7] 2.63%

COc1ccccc1S(=O)Cc1ccc(C(=O)NCc2ccccc2Cl)o1 (configuration not stated)
inactive: growth inhibition [1] -7.49% | growth inhibition [2] -16.8% | viability increase [3] -1.27% | viability [4] 100% | viability [5] 89.7% | inhibition [6] 2.41% | RAM network inhibition [7] 4.64%

COc1ccc(OC)c2[nH]c(=O)c(CCNC(=O)C(C)(C)C)cc12
inactive: growth inhibition [1] -5.16% | growth inhibition [2] -4.56% | viability increase [3] 1.19% | viability [4] 105% | viability [5] 102% | inhibition [6] 0.23% | RAM network inhibition [7] 0.89%

CCc1nnc(NC(=O)c2ccc(S(=O)(=O)N(CCOC)CCOC)cc2)s1
inactive: growth inhibition [1] -9.86% | growth inhibition [2] -3% | viability increase [3] 3.39% | viability [4] 115% | viability [5] 107% | inhibition [6] 0.77% | RAM network inhibition [7] 1.29%

Cc1cccc(C)c1Nc1nc2ccccc2o1
inactive: growth inhibition [1] -7.32% | growth inhibition [2] 11.5% | viability increase [3] -0.76% | viability [4] 93.3% | viability [5] 94.3% | inhibition [6] 1.97% | RAM network inhibition [7] -0.32%

NC(=O)C1(N2CCCCC2)CCN(C(=O)c2cccs2)CC1
inactive: growth inhibition [1] -8.17% | growth inhibition [2] -16.6% | viability increase [3] 0.57% | viability [4] 105% | viability [5] 92.3% | inhibition [6] 0.955% | RAM network inhibition [7] 1.19%

CCOC(=O)N1CCC(NC(=O)c2cnc3n(c2=O)CCS3)CC1
inactive: growth inhibition [1] -1% | growth inhibition [2] -6.85% | viability increase [3] 1.34% | viability [4] 101% | viability [5] 100% | inhibition [6] 2.27% | RAM network inhibition [7] 1.68%

Cc1cc(C)n(-c2nc3ccccc3nc2N2CCOCC2)n1
inactive: growth inhibition [1] -12.6% | growth inhibition [2] 7.74% | viability increase [3] -1.22% | viability [4] 98% | viability [5] 98.3% | inhibition [6] 2.33% | RAM network inhibition [7] 2.25%

Cc1onc(-c2ccccc2Cl)c1C(=O)NC1CCS(=O)(=O)C1 (configuration not stated)
inactive: growth inhibition [1] -10% | growth inhibition [2] 1.32% | viability increase [3] 1.32% | viability [4] 103% | viability [5] 106% | inhibition [6] 2.96% | RAM network inhibition [7] 3.02%

Cc1ccc(C)c(N(C)S(=O)(=O)c2cccc3nsnc23)c1
inactive: growth inhibition [1] -6.8% | growth inhibition [2] -6.89% | viability increase [3] -3.51% | viability [4] 79.5% | viability [5] 75.5% | inhibition [6] 0.92% | RAM network inhibition [7] 7.63%

COC(=O)C(C)Sc1ccc2nnc(-c3cccc(F)c3)n2n1 (configuration not stated)
inactive: growth inhibition [1] 8.96% | growth inhibition [2] 14.9% | viability increase [3] -3.98% | viability [4] 94.7% | viability [5] 87.4% | inhibition [6] 2.51% | RAM network inhibition [7] 0.15%

Cc1cc(Nc2cccc(Cl)c2C)n2ncnc2n1
inactive: growth inhibition [1] -2.94% | growth inhibition [2] -1.32% | viability increase [3] -1.11% | viability [4] 94.2% | viability [5] 95% | inhibition [6] 2.26% | RAM network inhibition [7] 2.35%

CN(C(=O)c1cnc2n(c1=O)CCS2)C1CCCCC1
inactive: growth inhibition [1] -9.04% | growth inhibition [2] -5.85% | viability increase [3] -0.01% | viability [4] 105% | viability [5] 110% | inhibition [6] 1.5% | RAM network inhibition [7] 3.96%

COc1ccc(OCC(=O)N(C)Cc2ccccc2)cc1
inactive: growth inhibition [1] -3.42% | growth inhibition [2] 1.48% | viability increase [3] -2.43% | viability [4] 96% | viability [5] 91.7% | inhibition [6] 0.72% | RAM network inhibition [7] 0.61%

Cc1ccc(-c2nc3ncccc3o2)cc1NC(=O)Cc1ccc(Cl)cc1
inactive: growth inhibition [1] -17.4% | growth inhibition [2] -10.8% | viability increase [3] -4.9% | viability [4] 81.8% | viability [5] 82.9% | inhibition [6] 2.07% | RAM network inhibition [7] 1.75%

COc1ccccc1NC(=O)c1ccc(N)cc1
inactive: growth inhibition [1] -2% | growth inhibition [2] -2.66% | viability increase [3] 0.45% | viability [4] 105% | viability [5] 103% | inhibition [6] 2.87% | RAM network inhibition [7] 2.74%

O=S(=O)(c1ccccc1)N1CCN(C2CCN(Cc3ccccc3)CC2)CC1
inactive: growth inhibition [1] -10.8% | growth inhibition [2] -0.305% | viability increase [3] -1.86% | viability [4] 90.3% | viability [5] 94.4% | inhibition [6] 0.155% | RAM network inhibition [7] 2.72%

O=C(Cn1nc(-c2ccc(Cl)cc2)ccc1=O)NCC1CCCO1 (configuration not stated)
inactive: growth inhibition [1] -1.09% | growth inhibition [2] -10.1% | viability increase [3] -1.53% | viability [4] 92.5% | viability [5] 93.8% | inhibition [6] 1.24% | RAM network inhibition [7] 7.63%

COc1cc(C(c2sc3nc(C)nn3c2O)N2CCc3ccccc3C2)cc(OC)c1OC (configuration not stated)
inactive: growth inhibition [1] 3.55% | growth inhibition [2] -1.53% | viability increase [3] -1.3% | viability [4] 110% | viability [5] 96.1% | inhibition [6] 1.23% | RAM network inhibition [7] 2.85%
